In one assay the test system is Zymoseptoria tritici. The assay is described as follows: Antifungal activity against Septoria tritici assessed as zone of inhibition at 0.05 mg by agar diffusion method. It counts as functional. Particulars: read-out: IZ. The procedure, abridged: (§1)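 Fungi are grown on MPY medium. A 9 mm sterile filter disk is loaded with 0.05 mg of compound (50 μL of a 1.0 mg/mL acetone solution), laid on the agar, and then sprayed with a fungal suspension. The inhibition zone is scored, with an acetone control.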

Another assay has as its system Microbotryum violaceum. The assay is described as follows: Antifungal activity against Microbotryum violaceum assessed as zone of inhibition at 0.05 mg by agar diffusion method. In kind it is functional. The settings on record: read-out: IZ. The method in brief: as §1
In general terms: In agar diffusion tests the substance spreads into inoculated agar from a disc or well.

The test system of the next assay is HepG2. The assay is described as follows: Cytotoxicity against human HepG2 cells by MTT assay. It counts as functional, cell-based. The method in brief: (§2)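 Growth inhibition is read colorimetrically by a modified MTT method on HepG2 or Caco-2 cells. Adriamycin is the positive control. IC50 is reported.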
(Tetrazolium assays rely on reduction of a dye to a coloured formazan, in cell work by metabolically active cells.)

For the next assay, the system named is Priestia megaterium. The assay is described as follows: Antibacterial activity against Bacillus megaterium assessed as zone of inhibition at 0.05 mg by agar diffusion method. It counts as functional. The settings on record: read-out: IZ. The procedure, abridged:
(§3)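 Compound is dissolved in acetone at 1.0 mg/mL, and 0.05 mg is applied to a sterile 9 mm filter disk. The disk is placed on NB agar and sprayed with a bacterial suspension. Read-out is the inhibition zone around the disk. Acetone serves as the solvent control.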

A further assay concerns Escherichia coli. As to the kind of experiment: Antibacterial activity against Escherichia coli assessed as zone of inhibition at 0.05 mg by agar diffusion method. It counts as functional. The settings on record: read-out: IZ. The procedure, abridged: as §3
The next assay has as its system Caco-2. As to the kind of experiment: Cytotoxicity against human Caco2 cells by MTT assay. It counts as functional, cell-based. The method in brief: as §2
Another assay concerns [Chlorella] fusca. As to the kind of experiment: Antimicrobial activity against Chlorella fusca assessed as zone of inhibition at 0.05 mg by agar diffusion method. It counts as functional. The settings on record: Scenedesmus fuscus; read-out: IZ. The method in brief:
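The microalga Chlorella fusca is tested on CP medium. A sterile 9 mm paper disk carries 0.05 mg of compound from a 1.0 mg/mL acetone solution and is placed on the agar, which is then sprayed with the algal suspension. The zone of growth inhibition is recorded, with acetone as control.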

A word on the IC50: it is the point on the concentration scale where inhibition reaches its midpoint. Read a low IC50 as greater potency.

Activity calls are given as the source filed them. No cut-off for these calls is given here.

As for `CC(=O)N1CCN(c2ccc(OCC3COC(Cn4ccnc4)(c4ccc(Cl)cc4Cl)O3)cc2)CC1` (configuration not stated) [KETOCONAZOLE], the zone of inhibition at 50 µg/disc in the assay on Zymoseptoria tritici was 14 mm; in the assay on Microbotryum violaceum, 15 mm.
With `C=C(CC[C@@H](C)[C@H]1CC[C@@H]([C@@H]2CC=C3C[C@@H](O[C@@H]4O[C@@H](C)[C@@H](O)[C@@H](O)[C@@H]4O)CC[C@]3(C)C2=O)[C@]1(C)CCO)C(C)C` [SINULAROSIDE A], the “growth inhibition (GI)” value in the assay on HepG2 and in the assay with Caco-2 was “inactive” in each case. The zone of inhibition at 50 µg/disc in the assay on Priestia megaterium was 30 mm; with Escherichia coli, 0 mm; in assay [Chlorella] fusca, 12 mm; with Zymoseptoria tritici it was 14 mm; with Microbotryum violaceum it was 17 mm.
With `C=C(CC[C@@H](C)[C@H]1CC[C@@H]([C@@H]2CC=C3C[C@@H](O[C@@H]4O[C@@H](C)[C@@H](OC(C)=O)[C@@H](O)[C@@H]4O)CC[C@]3(C)C2=O)[C@]1(C)CCO)C(C)C` [SINULAROSIDE B], the “growth inhibition (GI)” value with HepG2 and in the assay with Caco-2 was “inactive” each time. In addition, the zone of inhibition at 50 µg/disc with Priestia megaterium came out at 30 mm; with Escherichia coli it was 0 mm; in assay [Chlorella] fusca, 14 mm; with Zymoseptoria tritici, 15 mm; in the assay with Microbotryum violaceum, 17 mm.
Regarding `COc1cccc2c1C(=O)c1c(O)c3c(c(O)c1C2=O)C[C@@](O)(C(=O)CO)C[C@@H]3O[C@H]1C[C@H](N)[C@H](O)[C@H](C)O1` [DOXORUBICIN], the concentration for half-maximal inhibition (IC50) in the assay on HepG2 and with Caco-2 was 2700 nM throughout.
`CC1(C)S[C@@H]2[C@H](NC(=O)Cc3ccccc3)C(=O)N2[C@H]1C(=O)O` [PENICILLIN G]: the zone of inhibition at 50 µg/disc was 28 mm in the assay on Priestia megaterium and 20 mm in the assay on Escherichia coli.
Take `CN[C@@H]1[C@H](O[C@H]2[C@H](O[C@H]3[C@H](O)[C@@H](O)[C@H](N=C(N)N)[C@@H](O)[C@@H]3N=C(N)N)O[C@@H](C)[C@]2(O)C=O)O[C@@H](CO)[C@H](O)[C@H]1O` [STREPTOMYCIN]: the zone of inhibition at 50 µg/disc in the assay with Priestia megaterium was 30 mm; in the assay on Escherichia coli, 25 mm.

The values are drawn from ChEMBL document CHEMBL2146388, “Sinularosides A and B, bioactive 9,11-secosteroidal glycosides from the South China Sea soft coral Sinularia humilis Ofwegen” (J Nat Prod, 2012).
